Compound activity as filed in PubChem.
Compounds with a hit are over-represented: about 3.6% of the library has one in this group of screens.
DNA FID counter = displaces DNA intercalator in HCV helicase counter-screen; inhibition, % at 7.9 µM; DNA fluorescent intercalator displacement, fluorescence; AID 1845; 0.17% of 290,000 active; in the data active = inhibition above about 37%;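 note: 0% = vehicle and 100% = reference compound; higher means more ethidium bromide displaced from hairpin DNA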
NS3 helicase inh = inhibitors of Hepatitis C virus NS3 helicase; NS3 helicase DNA unwinding, Cy5 molecular beacon fluorescence; inhibition, % at 10.9 µM; AID 1800; 0.56% of 290,000 active;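 active = inhibition above the mean of all tested compounds plus 3 SD, set per campaign, cut at about 35% in these data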;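 note: 0% = DMSO wells and 100% = thioflavine S control wells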
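assay system = NS3 helicase fragment of HCV | buffer or medium = MOPS pH 6.5, MgCl2, DTT, Tween20, BSA | timing = 60 min unwinding reaction at 25 °C after ATP addition | signal = Cy5 beacon fluorescence read at start and 1 h | read-out basis = % inhibition of unwinding | control set = low DMSO, high thioflavine S at 110 µM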
FGF22 binding = shifts melting point of recombinant human FGF22. activity (Tm shift, normalised), % at 9.99 µM. 1.5% of 340,000 active. recombinant FGF22 thermal shift, SYPRO orange fluorescence; percent of sucrose octasulfate shift, DMSO zero. Q9HCT0. AID 651658;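 active = mean Tm shift, scaled 0 neutral to 100 positive control, at about 1.3% or above, every replicate too, limit read from the data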
Target sequence (Q9HCT0 whole entry, looked up): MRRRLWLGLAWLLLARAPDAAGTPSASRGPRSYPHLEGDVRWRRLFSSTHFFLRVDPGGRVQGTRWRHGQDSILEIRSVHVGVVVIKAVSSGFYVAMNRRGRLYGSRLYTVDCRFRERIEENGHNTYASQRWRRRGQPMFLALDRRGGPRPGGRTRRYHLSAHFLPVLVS
GRIN3A LBD mod = modulators (binders) of human NR3A ligand-binding domain; Tm shift relative to glycine control, % at 25 µM; 2.5% of 340,000 active; NR3A LBD differential scanning fluorimetry, Tm shift; 0% = protein alone, 100% = glycine-bound protein;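 active = melting temperature shift of at least 10% of the positive control shift, at one fixed dose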
EBNA-1 inhibitor = blocks EBNA-1 binding to DNA. inhibition, % at 14.8 µM. EBNA-1 DNA binding, fluorescence polarization. 0.34% of 300,000 active; in the data active = inhibition above about 28%
ZTA DNA inh = counter-screen for EBNA-1 inhibitors: inhibitors of Epstein-Barr virus ZTA. 0.15% of 320,000 active. ZTA-DNA binding, fluorescence polarization. P03206. AID 2234. inhibition, % at 11 µM; in the data active = inhibition above about 33%
Target sequence (P03206 whole entry, looked up): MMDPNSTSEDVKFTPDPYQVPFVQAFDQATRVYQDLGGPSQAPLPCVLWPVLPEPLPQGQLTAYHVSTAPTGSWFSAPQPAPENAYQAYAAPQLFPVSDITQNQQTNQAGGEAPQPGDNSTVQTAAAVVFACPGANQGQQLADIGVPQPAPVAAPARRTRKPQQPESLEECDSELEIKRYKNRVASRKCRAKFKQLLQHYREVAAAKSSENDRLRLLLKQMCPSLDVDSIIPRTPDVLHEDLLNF
Numbers without * were called inactive; x = no result shown.

SMILES | DNA FID counter | NS3 helicase inh | FGF22 binding | GRIN3A LBD mod | EBNA-1 inhibitor | ZTA DNA inh
COc1ccc(C(=O)N/C(=C\c2cc(OC)c(OC)cc2[N+](=O)[O-])C(=O)NCC(=O)O)cc1 | -6 | -5 | 43* | -1 | 4 | 12
O=S(=O)(O)c1cc(O)c(N=Nc2ccc(O)cc2O)c2ccccc12 | x | x | 0 | 13* | x | x
CCOc1ccccc1C(=O)Nc1ccc(NC(=O)c2ccccc2)cc1 | -13 | 11 | 0 | 17* | -1 | 0
CCCCCc1ccc(OCCC[n+]2ccccc2)c(CCCCC)c1 | 45* | -70 | x | -4 | 3 | 7
O=C(NNc1nc2c(F)cccc2s1)C1COc2ccccc2O1 (configuration not stated) | -5 | 0 | 0 | -1 | 5 | 15
O=C(Nc1ccon1)Nc1cc(Cl)ccc1Cl | -7 | 2 | 0 | -10 | 4 | -1
CCCCc1cc(=O)oc2c3c(cc(OCC(=O)N4CCC[C@H]4C(=O)O)c12)OC(C)(C)CC3 | -30 | 9 | 0 | -2 | -4 | 7
CO[C@H]1CN(C)C(=O)c2cc(NC(=O)Nc3ccccc3F)ccc2OC[C@@H](C)N(C)C[C@@H]1C | x | x | 0 | x | x | x
O=c1[nH]c(S)c(/C=C2\C=Nc3ccccc32)s1 | 2 | 4 | 0 | 34* | -7 | 4
O=C(CNc1ccccc1)N/N=C/c1c(O)ccc2ccccc12 | -9 | 3 | 0 | 20* | -14 | 5
COc1ccc2c3c(n(C)c2c1)[C@H](CO)N(C)CC31CCN(S(=O)(=O)c2cccs2)CC1 | x | x | 0 | x | x | x
CCOC(=O)c1nn(-c2ccccc2C)c2nc(Nc3ccccc3)cc(=O)n12 | -28 | 7 | x | 13* | -8 | -17
O=C1CN(C(=O)/C=C/c2ccco2)c2ccccc2N1 | -2 | 4 | 44* | -1 | -1 | -2
CCNC(=O)C[C@H]1CC[C@@H]2[C@H](COC[C@@H](O)CN2C(=O)c2cc(Cl)cc(Cl)c2)O1 | x | x | 0 | x | x | x
Clc1ccc(-c2c[nH]c3ccccc23)nn1 | -4 | -1 | 43* | 18* | -5 | 0
C[C@@H]1CN([C@H](C)CO)C(=O)Cc2cc(NC(=O)c3ccncc3)ccc2O[C@H]1CN(C)Cc1ccncc1 | x | x | 0 | x | x | x
Cc1nnc(N/N=C/c2c[nH]c3ccccc23)[nH]c1=O | -2 | 30 | 0 | 25* | 3 | 13
S=C(NCc1ccc(Cl)cc1Cl)Nc1ccccc1 | -5 | 1 | x | 13* | 3 | 3
Cc1ccc(SC(C)C(=O)N2CCC(C(N)=O)CC2)cc1 (configuration not stated) | 3 | 5 | 42 | -1 | 1 | 9
COC(=O)[C@]1(Cc2ccccc2)N[C@H](CN(C)S(=O)(=O)c2ccc(F)cc2)[C@@H]2C(=O)N(C)C(=O)[C@@H]21 | x | x | 0 | 0 | x | x
C[C@]12C(=O)N(c3ccc(Br)cc3)C(=O)N1[C@@H]1c3ccccc3OC[C@@H]1[C@H]2c1ccccc1 | -12 | -4 | 0 | -1 | -8 | -17
O=C(NCc1ccccc1)NCc1cccs1 | -2 | 3 | 43* | -1 | 5 | 15
COc1ccc(OC)c(NC(=O)COC(=O)Cc2ccc(-c3ccccc3)cc2)c1 | -4 | 6 | x | -11 | -3 | -14
S=c1nc2[nH]c3ccccc3c2n[nH]1 | x | x | 0 | 20* | x | x
O=C(C[C@H]1CC[C@@H]2[C@H](COC[C@H](O)CN2Cc2ccc(Cl)cc2)O1)Nc1nccs1 | x | x | 0 | x | x | x
SMILES | DNA FID counter | NS3 helicase inh | FGF22 binding | GRIN3A LBD mod | EBNA-1 inhibitor | ZTA DNA inh
C[C@@H]1CN([C@H](C)CO)C(=O)c2cccc(NS(=O)(=O)c3cn(C)cn3)c2O[C@@H]1CN(C)S(=O)(=O)c1ccc(Cl)cc1 | x | x | 0 | x | x | x
O=C(C[C@@H]1C=C[C@@H](NC(=O)Cc2ccccn2)[C@H](CO)O1)NCCCN1CCOCC1 | x | x | 0 | x | x | x
C[C@@H]1CN([C@H](C)CO)S(=O)(=O)c2ccc(C#CC3CC3)cc2O[C@H]1CN(C)C(=O)C1CCC1 | x | x | 0 | x | x | x
Cc1[nH]c2ccccc2c1SCC(=O)NNC(=O)Nc1ccc(OC(F)(F)F)cc1 | -3 | -12 | 1 | 12* | -4 | -17
O=C(Nc1ccc(Cl)cc1Cl)NC1CCN(S(=O)(=O)c2ccc(F)cc2)CC1 | -2 | -8 | 0 | 21* | -6 | -7
O=C(NC(=S)Nc1ccc(N2CCCCC2)cc1)c1cccs1 | -5 | 8 | x | -12 | -1 | -1
CC(=O)c1cccc(NC(=O)CSc2n[nH]c(-c3ccncc3)n2)c1 | x | x | 1.7* | 1 | x | -12
CCCC(=O)Nc1ccc2c(c1)OC[C@H](C)N(Cc1ccc(-c3ccccn3)cc1)C[C@@H](C)[C@H](OC)CN(C)C2=O | x | x | 0 | x | x | x
CNC[C@H]1Oc2c(NC(=O)Nc3ccc(C(F)(F)F)cc3)cccc2C(=O)N([C@@H](C)CO)C[C@H]1C | x | x | 0 | x | x | x
COc1cccc(C(=O)NNC(=O)c2ccccc2)c1 | -11 | 13 | 0 | 2 | x | x
CCC(=O)Nc1ccc2c(c1)C(=O)N(C)[C@H]1CC[C@@H](CC(=O)NCCCN(C)C)O[C@H]1CO2 | x | x | 0 | x | x | x
C[C@H](CO)N1C[C@H](C)[C@H](CN(C)C(=O)NC2CCCCC2)OCCCC[C@H](C)Oc2ccc(NC(=O)Nc3ccccc3)cc2C1=O | x | x | 0 | x | x | x
C[C@H]1CN([C@@H](C)CO)C(=O)c2cccc(NC(=O)Nc3cccc4ccccc34)c2O[C@H]1CN(C)Cc1ccc(Oc2ccccc2)cc1 | x | x | 0 | x | x | x
O=C(COC(=O)c1cc(-c2ccccc2)nc2ccccc12)Nc1ccc2c(c1)OCO2 | 6 | -10 | 0 | 13* | 25 | 10
O=C1OCC/C1=C1/NCCNC1=O | x | x | 44* | x | x | x
C[C@H]1CN([C@@H](C)CO)C(=O)c2cccc(NC(=O)Nc3ccccc3)c2O[C@H]1CN(C)C(=O)NC1CCCCC1 | x | x | 0 | x | x | x
COc1cc(/C=N/NC(=O)c2cccc(C)c2)ccc1OCC(=O)Nc1ccccc1 | x | x | 0 | 19* | -5 | -4
C[C@H](CO)N1C[C@H](C)[C@H](CN(C)Cc2ccc(-c3ccccc3)cc2)Oc2ccc(N(C)C)cc2C1=O | x | x | 0 | x | x | x
NC(=O)c1ccc(NC(=O)COC(=O)/C=C/c2cccs2)cc1 | -1 | 5 | x | -39 | -3 | -7
COc1ccc2c(c1)Cc1sc(NC(=O)c3ccccc3)nc1-2 | -6 | -2 | x | 10* | 0 | 0
Cc1cccc(NS(=O)(=O)c2ccc3c(c2)CCN3C(=O)CCC(=O)O)c1 | -28 | 7 | 0 | -2 | 14 | 8
O=C(C[C@@H]1C=C[C@H](NS(=O)(=O)c2ccc(F)cc2)[C@@H](CO)O1)NC1CCC1 | x | x | 0 | x | x | x
COC(=O)C[C@H]1CC[C@H]2[C@H](COc3ccc(NC(=O)Nc4c(C)noc4C)cc3C(=O)N2C)O1 | x | x | 0 | x | x | x
CC(NC(=O)c1ccc2nc[nH]c2c1)c1ccccc1 (configuration not stated) | 2 | 4 | 0 | 0 | 3 | -17
CCOC(=O)c1sc(NC(=O)c2ccc(S(=O)(=O)N3CCCCC3)cc2)nc1-c1ccccc1 | 1 | 10 | x | 13* | 6 | -1
O=c1/c(=C\c2ccc(O)cc2)sc2n1C(c1ccccc1)C(c1ccccc1)=NN=2 (configuration not stated) | 1 | 10 | x | 15* | 2 | -2
Cc1csc(NC(=O)c2cc(-c3ccncc3)nc3ccccc23)n1 | -12 | 10 | 44* | 0 | -1 | -9
Cc1cc(C)n2cc(CSc3nncn3C)nc2n1 | -4 | 6 | 43* | -2 | -9 | 7
CCOc1ccc(N=C2SCCCN2C(=O)c2c(CC)noc2C)cc1 | -35 | -10 | 1 | 1 | -7 | -7
